Experimental data taken from paper PMC9328826 (Journal of Food and Drug Analysis, 2016).

Columns and labels:
[1] = WST-8 cytotoxicity assay on NIH/3T3 cells; assay type: cell-based; conditions: mouse, NIH/3T3 embryonic fibroblast cells
Outline: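 NIH/3T3 cells, cultured in HEPES-buffered E-MEM with 10% FBS at 37°C, 5% CO2, seeded at 2 × 10^3 cells/well. Exposed to test compound at 0.5–10 μM for 24 and 48 hours at 37°C, with 0.1% DMSO for control and cell-free blank. WST-8 added for 4 hours, then OD read at 450 nm. Viability given as % of control (n = 3); IC50 fitted from dose-response curve by Hill slope.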

[2] = system: HT-29 cell line; conditions: read-out: IC50, cytotoxic activity on HT-29 cell line; 72 hours ref 19; cited from earlier work
[3] = system: K562/ADM cell line; conditions: read-out: IC50, cytotoxic activity on K562/ADM cell line; 72 hours ref 11; cited from earlier work
[4] = system: caspase-8; experiment: Caspase-8 activity, FAM-LETD-FMK fluorescence probe; assay type: cell-based, human; conditions: HeLa, 24 hours; Compound 1 at 3 μM
Outline: (§1)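 HeLa cells grown in E-MEM with 4.2 mM HEPES, 10% FBS, penicillin/streptomycin, 37°C, 5% CO2. 3 × 10^6 cells exposed to test compound at 3 μM for 24 hours, harvested, labelled 1 hour at 37°C with FAM-FLICA probe (DEVD-FMK caspase-3/7, LETD-FMK caspase-8, LEHD-FMK caspase-9), washed. Fluorescence at ex 485/em 530 nm on a plate reader, given as n-fold over control. Mean ± SD; Duncan test.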

[5] = system: caspase-9; experiment: Caspase-9 activity, FAM-LEHD-FMK fluorescence probe; assay type: cell-based, human; conditions: HeLa, 24 hours; Compound 1 at 3 μM
Outline: as §1

[6] = system: caspase-3/7; experiment: Caspase-3/7 activity, FAM-DEVD-FMK fluorescence probe; assay type: cell-based, human; conditions: HeLa, 24 hours; Compound 1 at 3 μM
Outline: as §1

[7] = system: mitochondria membrane potential of HeLa cells; experiment: JC-1 assay of mitochondria membrane potential; assay type: cell-based, human; conditions: 10 μM, 48 hours, untreated cells 294
Outline: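 5 × 10^5 HeLa cells exposed to test compound at 3 μM for 24 and 48 hours, or to a reference drug at 10 μM. Stained with JC-1 for 30 minutes at 37°C, then washed. Green signal read at ex 485/em 530 nm on a plate reader. Red fluorescence (ex 520/em 595 nm) imaged by microscopy at ×400, with intensity quantified from the images. Mean ± SD; Duncan test.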

| Compound | IC50 at 24 h [1] [nM] | IC50 at 48 h [1] [nM] | other results |
| --- | --- | --- | --- |
| CC(=O)O[C@H]1C(=O)[C@@]2(C)[C@H]([C@H](OC(=O)c3ccccc3)[C@]3(O)C[C@H](OC(=O)[C@H](O)[C@@H](NC(=O)c4ccccc4)c4ccccc4)C(C)=C1C3(C)C)[C@]1(OC(C)=O)CO[C@@H]1C[C@@H]2O [Taxol] | 390 | 120 |  |
| rufescenolide C |  |  | IC50 [2]: 150 nM |
| CO[C@@]12[C@H](COC(N)=O)C3=C(C(=O)C(C)=C(N)C3=O)N1C[C@@H]1N[C@@H]12 [Mitomycin C] | 4430 | 1260 |  |
| C=C1CC[C@H]2C(OC(=O)[C@@H]2C)[C@H]2[C@@H]1CC(=O)[C@@H]2CC=C1CC[C@H]2C(=C)[C@H](O)C[C@@H]3[C@H](OC(=O)[C@H]3C)[C@@H]12 (stereo partly drawn) [biguaiascorzolide A] |  |  | IC50 [3]: 39800 nM |
| COc1cc([C@@H]2c3cc4c(cc3[C@@H](O[C@@H]3O[C@@H]5CO[C@@H](C)O[C@H]5[C@H](O)[C@H]3O)[C@H]3COC(=O)[C@H]23)OCO4)cc(OC)c1O [Etoposide] | 7430 | 820 | increase of caspase-8 activity against control [4]: 3.18 fold; increase of caspase-9 activity against control [5]: 3.96 fold; increase of caspase-3/7 activity against control [6]: 3.88 fold; red fluorescence intensity (RFI), JC-1 [7]: 17.56 |
| C=C1C(=O)O[C@@H]2/C=C(\C)CC/C=C(/C(=O)OC)[C@H](OC(C)=O)[C@@H](OC(=O)[C@]3(C)O[C@@H]3C)[C@@H]12 [Compound 4, Uvedalin] | 5290 | 2660 | increase of caspase-8 activity against control [4]: 1.47 fold; increase of caspase-9 activity against control [5]: 3.17 fold; increase of caspase-3/7 activity against control [6]: 2.34 fold |
| C=C1C(=O)O[C@H]2[C@H]1CC/C(C)=C/CC[C@@]1(C)O[C@@H]21 [Parthenolide] | 12300 | 8950 |  |
| C=C1C(=O)O[C@H]2[C@H]1[C@H](OC(=O)[C@@]1(C)O[C@H]1C)[C@@H](OC(C)=O)/C(C(=O)OC)=C\CC[C@@]1(C)O[C@H]21 [Compound 3, Enhydrin] | 2700 | 1530 |  |
